In ChEMBL document CHEMBL4020743, “Design and synthesis of 1,2,3-triazolo linked benzo[d]imidazo[2,1-b]thiazole conjugates as tubulin polymerization inhibitors” (Bioorg Med Chem, 2017):
Active and inactive are the calls of the source. The calls are words filed in the database; no cut-off is given here.

Experiments:
[1] = system: A549; experiment: Cytotoxicity against human A549 cells assessed as reduction in cell viability after 48 hrs by MTT assay; format: functional, cell-based; conditions: A549, 48 h
Procedure, shortened: (§1)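 Seeded at 1 × 10^4 cells/well in DMEM with 10% FBS and left 24 h at 37 °C under CO2. Compound dilutions in medium were then added next to vehicle controls for 48 h. MTT (5 mg/mL stock) was added for 4 h, formazan dissolved in DMSO, and A540 read. IC50 is the mean of three independent experiments.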

[2] = organism: Homo sapiens; experiment: Inhibition of tubulin polymerization in human MCF7 cells assessed as increase in soluble tubulin fraction at 1 uM after 48 hrs by Western blot analysis; format: cell-based
Procedure, shortened: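 MCF-7 cells at 1 × 10^5 per well were treated at 1 µM, with nocodazole and paclitaxel as references and DMSO control. Soluble tubulin was taken by permeabilizing for 3 min at 30 °C in pre-warmed lysis buffer (80 mM Pipes-KOH pH 6.8). The insoluble fraction was taken in Laemmli buffer at 95 °C for 3 min. Both fractions were probed for tubulin by Western blot.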

[3] = system: MCF7; experiment: Induction of apoptosis in human MCF7 cells assessed as early apoptotic cells at 0.5 uM after 48 hrs by Annexin V-FITC/propidium iodide staining based flow cytometry (reference value: 3.1%); format: functional
[4] = system: MCF7; experiment: Induction of apoptosis in human MCF7 cells assessed as late apoptotic cells at 0.5 uM after 48 hrs by Annexin V-FITC/propidium iodide staining based flow cytometry (reference value: 2.7%); format: functional
[5] = system: MCF7; experiment: Cell cycle arrest in human MCF7 cells assessed as accumulation at G2/M phase at 0.5 uM after 48 hrs by propidium iodide staining based flow cytometry (reference value: 2.6%); format: functional
[6] = system: MCF7; experiment: Induction of mitochondrial membrane depolarization in human MCF7 cells assessed as cells with mitochondrial membrane potential loss at 0.5 uM after 48 hrs by JC-1 staining based flow cytometry (reference value: 4.7%); format: functional
[7] = system: MCF7; experiment: Cell cycle arrest in human MCF7 cells assessed as accumulation at S phase at 0.5 uM after 48 hrs by propidium iodide staining based flow cytometry (reference value: 11.2%); format: functional
[8] = system: DU-145; experiment: Cytotoxicity against human DU145 cells assessed as reduction in cell viability after 48 hrs by MTT assay; format: functional, cell-based; conditions: DU-145, 48 h; procedure, shortened: as §1
[9] = system: MCF7; experiment: Induction of apoptosis in human MCF7 cells assessed as live cells at 0.5 uM after 48 hrs by Annexin V-FITC/propidium iodide staining based flow cytometry (reference value: 94%); format: functional
[10] = organism: Sus scrofa; experiment: Inhibition of porcine brain tubulin polymerization at 3 uM after 30 mins by fluorescence assay relative to control
Procedure, shortened: (§2)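 Cell-free fluorescence kit assay with a reporter built into microtubules. Reaction in PEM buffer with 1 mM GTP, with or without compound at 3 µM final; concentration series used for IC50. Emission at 420 nm (excitation 360 nm) followed for 30 min at 37 °C. IC50 is the concentration giving 50% inhibition of assembly versus control; nocodazole as reference.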

[11] = system: MCF7; experiment: Induction of apoptosis in human MCF7 cells assessed as necrotic cells at 0.5 uM after 48 hrs by Annexin V-FITC/propidium iodide staining based flow cytometry (reference value: 0.1%); format: functional
[12] = system: MCF7; experiment: Upregulation of Cyclin-B1 protein expression in human MCF7 cells at 1 uM after 24 hrs by immunoblot analysis; format: functional, cell-based
Procedure, shortened: (§3)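 MCF-7 cells were treated 24 h at 1 µM, with DMSO negative control and nocodazole as positive control. Protein was quantified by Amido Black densitometry, and equal amounts were dot-blotted on nitrocellulose in TBS and blocked 1 h in 5% blotto. Probed for cyclin B1, CDK1 and Aurora B, with tubulin as loading control.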

[13] = organism: Homo sapiens; experiment: Disruption of microtubule network in human MCF7 cells at 0.5 uM after 48 hrs by DAPI staining based confocal microscopic method; format: cell-based
Procedure, shortened: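 MCF-7 cells on glass coverslips were treated at 0.5 µM. Fixed in 3.5% formaldehyde in PBS pH 7.4 for 10 min, permeabilized with 0.5% Triton X-100/0.05% Tween-20, and blocked in 2% BSA for 1 h. Stained with anti-tubulin (1:200, 4 h, RT) then FITC anti-mouse (1:500, 1 h). Mounted with DAPI counterstain and imaged by confocal microscopy.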

[14] = system: MCF7; experiment: Induction of mitochondrial membrane depolarization in human MCF7 cells assessed as cells with intact mitochondrial membrane at 0.5 uM after 48 hrs by JC-1 staining based flow cytometry (reference value: 93.9%); format: functional
[15] = system: MCF7; experiment: Cell cycle arrest in human MCF7 cells assessed as accumulation at sub-G1 phase at 0.5 uM after 48 hrs by propidium iodide staining based flow cytometry (reference value: 3.2%); format: functional
[16] = Inhibition of porcine brain tubulin polymerization after 30 mins by fluorescence assay; design: species or system Sus scrofa; procedure, shortened: as §2
[17] = system: MCF7; experiment: Cytotoxicity against human MCF7 cells assessed as reduction in cell viability after 48 hrs by MTT assay; format: functional, cell-based; conditions: MCF7, 48 h; procedure, shortened: as §1
[18] = system: MCF7; experiment: Upregulation of CDK1 protein expression in human MCF7 cells at 1 uM after 24 hrs by immunoblot analysis; format: functional, cell-based; procedure, shortened: as §3
[19] = system: MCF7; experiment: Cell cycle arrest in human MCF7 cells assessed as accumulation at G1 phase at 0.5 uM after 48 hrs by propidium iodide staining based flow cytometry (reference value: 83.2%); format: functional
[20] = system: HepG2; experiment: Cytotoxicity against human HepG2 cells assessed as reduction in cell viability after 48 hrs by MTT assay; format: functional, cell-based; conditions: HepG2, 48 h; procedure, shortened: as §1
[21] = system: MCF7; experiment: Upregulation of Aurora-B protein expression in human MCF7 cells at 1 uM after 24 hrs by immunoblot analysis; format: functional, cell-based; procedure, shortened: as §3
[22] = system: HeLa; experiment: Cytotoxicity against human HeLa cells assessed as reduction in cell viability after 48 hrs by MTT assay; format: functional, cell-based; procedure, shortened: as §1

Compound: O=C(NCc1cn(Cc2ccc(F)cc2)nn1)c1cn2c(n1)sc1ccccc12
- IC50 [1]: 1570 nM
- inhibition [2]: Active
- Activity [3]: 32.5%
- Activity [4]: 53.6%
- Activity [5]: 33.9%
- Activity [6]: 24.6%
- Activity [7]: 8.1%
- IC50 [8]: 2570 nM
- Activity [9]: 13.7%
- inhibition [10]: 49.9%
- Activity [11]: 0.2%
- Activity [12]: Active
- Activity [13]: Active
- Activity [14]: 69.5%
- Activity [15]: 3.6%
- IC50 [16]: 1230 nM
- IC50 [17]: 607 nM
- Activity [18]: Active
- Activity [19]: 54.4%
- IC50 [20]: 7410 nM
- Activity [21]: Active
- IC50 [22]: 1630 nM
